One series deals with T1, Caspase-3 (Mus musculus) (UniProt P70677).
T1 sequence (whole entry): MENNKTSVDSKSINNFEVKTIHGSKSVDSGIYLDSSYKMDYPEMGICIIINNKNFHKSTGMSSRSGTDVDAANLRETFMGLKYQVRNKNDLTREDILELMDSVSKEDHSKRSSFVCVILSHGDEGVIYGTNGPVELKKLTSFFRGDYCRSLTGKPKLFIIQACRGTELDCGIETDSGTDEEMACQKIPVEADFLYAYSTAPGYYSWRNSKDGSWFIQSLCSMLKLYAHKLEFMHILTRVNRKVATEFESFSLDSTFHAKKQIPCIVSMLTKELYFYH
Kind of series: Inhibition of caspase 3 in mouse RIF1 cells assessed as disruption of cisplatin-stimulated PARP induction by Western blot. Type of series: cell-based. The note with it: RIF-1. Put shortly: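 RIF-1 murine fibrosarcoma cells were pretreated 15 min with caspase inhibitors (Z-VAD-FMK 100 µM as control), then given cisplatin 100 µM for 48 h. Lysates were made in RIPA with protease/phosphatase inhibitors, and 30 µg protein was run on 4–12% SDS-PAGE and blotted to PVDF. Probed with anti-cleaved PARP (89 kDa fragment) and α-tubulin loading control, detected by ECL.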
(A western blot detects proteins with antibodies after separation by electrophoresis.)

For the next series, the target named is T2, Caspase-7 (Homo sapiens, UniProt P55210).
T2 sequence (P55210 whole entry): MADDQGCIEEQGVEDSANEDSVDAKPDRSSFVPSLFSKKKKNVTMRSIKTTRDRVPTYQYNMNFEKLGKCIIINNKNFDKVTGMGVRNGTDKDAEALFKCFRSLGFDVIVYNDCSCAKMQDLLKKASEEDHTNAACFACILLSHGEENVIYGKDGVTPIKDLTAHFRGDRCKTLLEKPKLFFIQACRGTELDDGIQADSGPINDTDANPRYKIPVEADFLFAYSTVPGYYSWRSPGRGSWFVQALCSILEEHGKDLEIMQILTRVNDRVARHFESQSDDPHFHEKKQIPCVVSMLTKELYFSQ
Kind of series: Inhibition of human recombinant caspase 7 assessed as accumulation of 7-amino-4-methylcoumarin substrate. Put shortly:
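Isatin (5 pM–500 µM, 9 levels) preincubated 10 min, then Ac-DEVD-AMC (10 µM final) added for 30 min. 7-AMC fluorescence read at ex 355/em 460 nm against no-enzyme controls. EC50 by nonlinear regression; duplicates, two runs.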

The next series has as its target T3, Caspase-6 (Homo sapiens, UniProt P55212).
T3 sequence (P55212 whole entry): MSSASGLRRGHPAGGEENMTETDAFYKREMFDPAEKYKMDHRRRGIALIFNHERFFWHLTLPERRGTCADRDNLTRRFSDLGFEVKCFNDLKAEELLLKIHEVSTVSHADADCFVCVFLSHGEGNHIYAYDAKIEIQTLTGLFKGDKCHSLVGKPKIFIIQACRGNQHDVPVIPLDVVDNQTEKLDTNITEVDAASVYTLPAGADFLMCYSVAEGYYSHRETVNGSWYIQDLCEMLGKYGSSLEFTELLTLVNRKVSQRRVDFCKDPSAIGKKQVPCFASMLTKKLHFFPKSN
Briefly: Inhibition of human recombinant caspase 6 assessed as accumulation of 7-amino-4-methylcoumarin substrate. The essentials:
(§1)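 Substrates at 10 µM: Ac-DEVD-AMC (caspase 3), Ac-VEID-AMC (caspase 6), Ac-IETD-AMC (caspase 8), added after 10 min preincubation with inhibitor (5 pM–500 µM). 7-AMC read after 30 min at ex 355/em 460 nm. Duplicates, two runs; EC50 by nonlinear regression.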

The next series addresses T4, Caspase-3 (Homo sapiens, UniProt P42574).
T4 sequence (P42574 whole entry): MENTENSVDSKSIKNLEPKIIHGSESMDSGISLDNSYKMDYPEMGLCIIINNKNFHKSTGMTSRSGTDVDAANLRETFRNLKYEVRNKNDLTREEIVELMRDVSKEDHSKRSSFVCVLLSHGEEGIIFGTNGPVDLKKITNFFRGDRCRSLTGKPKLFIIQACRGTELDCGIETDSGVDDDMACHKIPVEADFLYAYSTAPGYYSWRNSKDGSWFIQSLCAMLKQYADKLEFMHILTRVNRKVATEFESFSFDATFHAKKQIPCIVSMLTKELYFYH
Kind of series: Inhibition of human recombinant caspase 3 assessed as accumulation of 7-amino-4-methylcoumarin substrate. Put shortly:
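Substrates at 10 µM: Ac-DEVD-AMC (caspase 3), Ac-VEID-AMC (caspase 6), Ac-IETD-AMC (caspase 8), added after 10 min preincubation with inhibitor (5 pM–500 µM). Duplicates, two runs; EC50 by nonlinear regression.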

The target in another series is T5, Caspase-1 (Homo sapiens, UniProt P29466).
T5 sequence (P29466 whole entry): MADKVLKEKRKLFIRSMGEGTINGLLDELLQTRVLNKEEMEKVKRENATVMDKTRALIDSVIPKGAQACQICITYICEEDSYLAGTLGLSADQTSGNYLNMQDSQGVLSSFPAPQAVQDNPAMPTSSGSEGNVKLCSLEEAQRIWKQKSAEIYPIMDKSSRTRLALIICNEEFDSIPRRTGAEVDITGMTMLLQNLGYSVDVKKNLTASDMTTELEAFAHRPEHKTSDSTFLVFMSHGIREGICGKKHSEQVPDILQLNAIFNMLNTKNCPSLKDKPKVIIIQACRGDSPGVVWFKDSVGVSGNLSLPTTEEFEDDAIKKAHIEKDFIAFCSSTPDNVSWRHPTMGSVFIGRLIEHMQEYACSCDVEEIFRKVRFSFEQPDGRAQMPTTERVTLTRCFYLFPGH
Briefly: Inhibition of human recombinant caspase 1 assessed as accumulation of 7-amino-4-methylcoumarin substrate. The essentials: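 Recombinant human caspase 1 (0.5 units) at 37 °C in 100 mM HEPES pH 7.4, 0.1% CHAPS, 100 mM NaCl, 5 mM 2-mercaptoethanol, 2 mM EDTA, 10% sucrose, 5% DMSO final. Inhibitor (5 pM–500 µM, 9 concentrations) preincubated 10 min before adding 10 µM Ac-YVAD-AMC for 30 min. 7-AMC fluorescence read at ex 355/em 460 nm against no-enzyme controls. Duplicates, two runs; EC50 by nonlinear regression.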

In the next series the target is Caspase-8 (Homo sapiens, UniProt Q14790). Kind of series: Inhibition of human recombinant caspase 8 assessed as accumulation of 7-amino-4-methylcoumarin substrate. The essentials: as §1
A short description of series [1]: Metabolic stability in mouse liver S9 fraction at pH 7.4. It is filed as ADME, subcellular. The note with it: s9, pH 7.4. The essentials: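 Mouse liver homogenized in 50 mM Tris–150 mM KCl–HCl pH 7.4 and spun at 10000g for 30 min to give S9. Compound (10 µL of 10 mM stock) was incubated with S9 (20 µL of 33.26 mg/mL) and 0.5 mM NADPH in Tris-HCl pH 7.4 (1 mL total), 60 min at 37 °C in air. Stopped with ice-cold acetonitrile and analyzed by gradient reverse-phase HPLC.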

A short description of series [2]: Increase in drug uptake in mouse RIF1 cells after 60 mins relative to control. Type of series: ADME, cell-based. As to conditions: rif-1, 1 h. The essentials: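 RIF-1 murine fibrosarcoma cells, plated in triplicate 2–3 days ahead, were exposed to CDDP at 100 µM or to vehicle (0.1% DMSO) for 48 h. About 10 µCi/well of the 18F tracer was then taken up for 60 min at 37 °C. Cells were collected, washed, resuspended in PBS and gamma-counted. Decay-corrected counts/min were normalised to mg protein (BCA), and the treated level was compared with the untreated one.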

The subject of series [3] is Plasma. Briefly: Metabolic stability in […] mouse plasma assessed as ratio of peak to total radioactivity present on chromatogram at 3.7 MBq, iv after 2 mins. Type of series: ADME, organism-based, RIF-1. The note with it: in vivo, in the assay text read “7.4 MBq” for “3.7 MBq”. The essentials:
(§2)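 [¹⁸F]15 (7.4 MBq) injected iv into non-tumor-bearing C3H/hej mice. Plasma and liver were snap-frozen, extracted with ice-cold acetonitrile (liver homogenized), centrifuged and dried. Extracts were analyzed by reverse-phase C18 radio-HPLC (ammonium formate/methanol:acetonitrile gradient). Percent parent = parent peak relative to total chromatogram radioactivity. Plasma: average of 3 studies per time point; liver: individual results from two samples.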

Another series deals with Liver. Kind of series: Metabolic stability […] mouse liver assessed as ratio of peak to total radioactivity present on chromatogram at 3.7 MBq, iv after 2 mins. It is filed as ADME, organism-based. As to conditions: in vivo. Put shortly: as §2
Series [4] relates to Plasma. Briefly: Metabolic stability in […] mouse plasma assessed as ratio of peak to total radioactivity present on chromatogram at 3.7 MBq, iv after 15 mins. It is filed as ADME, organism-based. The note with it: in vivo, 0.25 h. The essentials:
as §2

Series [5] in a line: Chemical stability assessed as half life. It is filed as physicochemical.
Series [6] is described as follows: Lipophilicity, log P of the compound. Type of series: physicochemical. As to conditions: octanol/water.

Active and inactive are the calls of the source. The calls are words filed in the database; no cut-off is given here.

Usually EC50 stands for the concentration that produces a half-maximal response. One may read the half-life as how long it takes for the measured level to halve. The term logP denotes the decadic logarithm of the partition coefficient of the neutral form, usually between octanol and water. Read a high logP as a more lipophilic compound.

Chain of Caspase-8 (Q14790 217-374 limits assumed): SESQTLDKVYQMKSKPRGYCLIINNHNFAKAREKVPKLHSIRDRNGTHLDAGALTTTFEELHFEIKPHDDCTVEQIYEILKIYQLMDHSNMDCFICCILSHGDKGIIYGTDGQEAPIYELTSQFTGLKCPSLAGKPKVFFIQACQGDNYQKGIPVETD
Chain of Caspase-8 (Q14790 385-479 limits assumed): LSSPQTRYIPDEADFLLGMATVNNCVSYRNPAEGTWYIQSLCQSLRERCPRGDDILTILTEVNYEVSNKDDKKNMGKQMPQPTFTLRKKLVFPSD

With `O=C1C(=O)N(Cc2ccc(I)cc2)c2ccc(S(=O)(=O)N3CCC[C@H]3COc3ccccc3)cc21`, the outcome on Caspase-3 (Mus musculus) was inactive.
With `O=C1C(=O)N(Cc2ccc(F)cc2)c2ccc(S(=O)(=O)N3CCC[C@H]3COCc3cn(CCF)nn3)cc21`, the concentration for a half-maximal effect (EC50) was 18.3 nM at Caspase-7; above 5000 nM at Caspase-6; 12.6 nM at Caspase-3; above 5000 nM on Caspase-1; above 5000 nM at Caspase-8.
On to `O=C1C(=O)N(Cc2ccc(F)cc2)c2ccc(S(=O)(=O)N3CCC[C@H]3COc3ccccc3)cc21`, for which the EC50 at Caspase-3 worked out at 50.5 nM.
On to `O=C1C(=O)N(Cc2ccc(F)cc2)c2ccc(S(=O)(=O)N3CCCC3)cc21`, for which the Stability entry in series [1] is “Stable”.
Regarding `O=C1C(=O)N(Cc2cn(CC[18F])nn2)c2ccc(S(=O)(=O)N3CCC[C@H]3COc3ccc(F)cc3F)cc21`, the “fold change (FC)” value in series [2] stood at 1.5. Besides, the Activity with Plasma [3] worked out at 86.1%; in the series on Liver it was 35.7%; in the series with Plasma [4], 61.3%.
For `O=C1C(=O)N(Cc2ccc(F)cc2)c2ccc(S(=O)(=O)N3CCC[C@H]3COC3CCOCC3)cc21`, on Caspase-3, the half-maximal effective concentration (EC50) turned out to be 10.7 nM.
Take `O=C1C(=O)N(Cc2ccc([125I])cc2)c2ccc(S(=O)(=O)N3CCC[C@H]3COc3ccccc3)cc21`: in series [5], the half-life is 59.9 days.
Turning to `O=C1C(=O)N(Cc2cn(CCF)nn2)c2ccc(S(=O)(=O)N3CCC[C@H]3COc3ccc(F)cc3F)cc21`, in series [6], the lipophilicity (logP) turned out to be 1.61.

(Values after ChEMBL document CHEMBL1151718, “Design, synthesis, and biological characterization of a caspase 3/7 selective isatin labeled with 2-[18F]fluoroethylazide” (J Med Chem, 2008).)
